In ChEMBL document CHEMBL3407461 (J Med Chem, 2014):

Assays:
[1] = system: Mus musculus; experiment: Antinociceptive activity in chronic constriction injury neutropathic pain CD-1 mouse model assessed as time for peak protection at 3 umol/kg, po; format: functional
In short: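 Male CD-1 mice (25−30 g), chronic constriction injury of left sciatic nerve (Bennett model) under isoflurane. Dosed by gavage (3 μmol/kg, 0.2 mL) at peak mechano-allodynia on day 7; vehicle 10% DMSO in 0.5% methylcellulose. Paw withdrawal threshold (g) measured on the ipsilateral hind paw from 30 min to 5 h post dose. Expressed as % reversal, mean ± SEM over n animals.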

[2] = system: Mus musculus; experiment: Antinociceptive activity in chronic constriction injury neutropathic pain CD-1 mouse model at 3 umol/kg, po after 3 hrs post dose relative to control; format: functional
[3] = biological target: Voltage-gated inwardly rectifying potassium channel KCNH2 (Homo sapiens, UniProt Q12809); experiment: Inhibition of human ERG by PDSP screening
Chain of Voltage-gated inwardly rectifying potassium channel KCNH2 (Q12809 whole entry): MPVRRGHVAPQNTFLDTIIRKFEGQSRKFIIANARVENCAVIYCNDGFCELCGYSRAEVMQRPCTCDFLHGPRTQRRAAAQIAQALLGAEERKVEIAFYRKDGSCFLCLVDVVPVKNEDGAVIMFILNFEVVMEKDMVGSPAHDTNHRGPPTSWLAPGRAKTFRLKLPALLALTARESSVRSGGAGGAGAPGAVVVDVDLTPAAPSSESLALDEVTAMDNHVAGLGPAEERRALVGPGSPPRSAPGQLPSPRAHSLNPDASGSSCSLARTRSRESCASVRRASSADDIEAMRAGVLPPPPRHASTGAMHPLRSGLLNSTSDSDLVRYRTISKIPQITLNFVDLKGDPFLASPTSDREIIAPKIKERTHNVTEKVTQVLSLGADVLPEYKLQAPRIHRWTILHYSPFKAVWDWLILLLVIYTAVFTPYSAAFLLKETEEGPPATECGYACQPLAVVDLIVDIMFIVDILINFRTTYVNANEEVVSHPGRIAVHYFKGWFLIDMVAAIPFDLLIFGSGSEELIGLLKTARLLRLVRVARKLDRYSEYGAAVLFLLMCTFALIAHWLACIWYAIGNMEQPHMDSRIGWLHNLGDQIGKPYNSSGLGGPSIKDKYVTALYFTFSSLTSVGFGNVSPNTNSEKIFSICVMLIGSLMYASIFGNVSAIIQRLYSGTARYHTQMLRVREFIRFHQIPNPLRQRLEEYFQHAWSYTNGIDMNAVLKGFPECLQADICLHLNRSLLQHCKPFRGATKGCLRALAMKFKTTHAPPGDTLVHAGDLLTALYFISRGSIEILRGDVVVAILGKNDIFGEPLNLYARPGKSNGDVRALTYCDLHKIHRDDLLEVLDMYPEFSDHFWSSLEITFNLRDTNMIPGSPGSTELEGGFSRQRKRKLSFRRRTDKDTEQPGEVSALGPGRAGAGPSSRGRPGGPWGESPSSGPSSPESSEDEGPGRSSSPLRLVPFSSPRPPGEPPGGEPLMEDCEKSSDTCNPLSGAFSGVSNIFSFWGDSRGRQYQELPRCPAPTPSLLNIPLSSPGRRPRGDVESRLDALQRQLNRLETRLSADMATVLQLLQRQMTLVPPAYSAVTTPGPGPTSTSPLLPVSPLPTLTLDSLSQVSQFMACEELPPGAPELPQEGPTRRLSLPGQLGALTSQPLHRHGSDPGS

[4] = system: Mus musculus; experiment: Antinociceptive activity in chronic constriction injury neutropathic pain CD-1 mouse model assessed as maximum protection on ipsilateral hind paw at 3 umol/kg, po after 30 mins to 5 hrs post dose relative to control; format: functional; conditions: CD-1, po
[5] = system: CHO; experiment: Selectivity ratio of IC50 for human ERG to IC50 for human recombinant A3 adenosine receptor expressed in CHO cells; format: cell-based
[6] = system: CHO; experiment: Selectivity ratio of Ki for mouse A3 adenosine receptor expressed in HEK293 cells to Ki for human recombinant A3 adenosine receptor expressed in CHO cells; format: cell-based
[7] = biological target: Adenosine receptor A3 (Mus musculus, UniProt Q61618); experiment: Displacement of [125I]I-AB-MECA from mouse A3 adenosine receptor expressed in HEK293 cells after 60 mins by liquid scintillation counting; format: cell-based
[8] = Permeability across apical to basolateral side of human Caco2 cells expressing P-gp; format: ADME, cell-based; conditions: caco-2
[9] = biological target: T1, Adenosine receptor A1 (Mus musculus) (UniProt Q60612); experiment: Displacement of [125I]I-AB-MECA from mouse A1 adenosine receptor expressed in HEK293 cells at 10 uM after 60 mins by liquid scintillation counting
T1 sequence (whole entry): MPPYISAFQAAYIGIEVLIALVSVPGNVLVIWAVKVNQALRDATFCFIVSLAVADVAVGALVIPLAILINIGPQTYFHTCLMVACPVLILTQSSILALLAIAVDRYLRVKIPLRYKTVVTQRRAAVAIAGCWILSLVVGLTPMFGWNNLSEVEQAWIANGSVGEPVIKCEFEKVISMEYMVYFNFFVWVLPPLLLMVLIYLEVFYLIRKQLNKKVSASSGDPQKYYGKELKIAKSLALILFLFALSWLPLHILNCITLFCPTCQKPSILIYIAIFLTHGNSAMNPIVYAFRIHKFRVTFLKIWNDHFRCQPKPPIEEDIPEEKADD

[10] = biological target: Adenosine receptor A2a (Mus musculus) (UniProt Q60613); experiment: Displacement of [3H]CGS21680 from mouse A2A adenosine receptor expressed in HEK293 cells at 10 uM after 60 mins by liquid scintillation counting; format: cell-based
Chain of Adenosine receptor A2a (Mus musculus) (Q60613 whole entry): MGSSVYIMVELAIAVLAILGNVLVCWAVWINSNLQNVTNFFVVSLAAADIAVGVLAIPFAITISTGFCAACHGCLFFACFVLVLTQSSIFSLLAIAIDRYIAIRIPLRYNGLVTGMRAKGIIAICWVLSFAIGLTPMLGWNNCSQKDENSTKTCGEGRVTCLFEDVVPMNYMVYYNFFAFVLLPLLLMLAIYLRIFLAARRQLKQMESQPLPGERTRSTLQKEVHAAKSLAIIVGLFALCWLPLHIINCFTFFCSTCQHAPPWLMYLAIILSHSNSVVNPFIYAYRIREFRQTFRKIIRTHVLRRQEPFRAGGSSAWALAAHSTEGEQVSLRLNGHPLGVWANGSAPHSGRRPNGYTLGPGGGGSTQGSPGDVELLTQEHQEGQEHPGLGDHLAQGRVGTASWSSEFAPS

[11] = biological target: T2, Adenosine receptor A1 (Homo sapiens) (UniProt P30542); experiment: Displacement of [3H]R-PIA from human recombinant A1 adenosine receptor expressed in CHO cells at 10 uM after 60 mins by liquid scintillation counting; format: cell-based
T2 sequence (whole entry): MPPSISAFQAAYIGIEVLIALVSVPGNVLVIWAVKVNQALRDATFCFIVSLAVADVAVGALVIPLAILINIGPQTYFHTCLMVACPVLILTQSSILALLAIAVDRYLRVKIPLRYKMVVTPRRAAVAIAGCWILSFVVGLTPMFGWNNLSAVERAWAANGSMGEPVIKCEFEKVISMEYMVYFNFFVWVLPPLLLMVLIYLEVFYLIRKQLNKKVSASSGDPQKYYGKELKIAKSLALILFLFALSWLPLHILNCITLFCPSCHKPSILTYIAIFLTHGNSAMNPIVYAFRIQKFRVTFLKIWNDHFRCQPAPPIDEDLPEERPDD

[12] = biological target: Adenosine receptor A2a (Homo sapiens) (UniProt P29274); experiment: Displacement of [3H]CGS21680 from human recombinant A2A adenosine receptor expressed in HEK293 cells at 10 uM after 60 mins by liquid scintillation counting; format: cell-based
Chain of Adenosine receptor A2a (Homo sapiens) (P29274 whole entry): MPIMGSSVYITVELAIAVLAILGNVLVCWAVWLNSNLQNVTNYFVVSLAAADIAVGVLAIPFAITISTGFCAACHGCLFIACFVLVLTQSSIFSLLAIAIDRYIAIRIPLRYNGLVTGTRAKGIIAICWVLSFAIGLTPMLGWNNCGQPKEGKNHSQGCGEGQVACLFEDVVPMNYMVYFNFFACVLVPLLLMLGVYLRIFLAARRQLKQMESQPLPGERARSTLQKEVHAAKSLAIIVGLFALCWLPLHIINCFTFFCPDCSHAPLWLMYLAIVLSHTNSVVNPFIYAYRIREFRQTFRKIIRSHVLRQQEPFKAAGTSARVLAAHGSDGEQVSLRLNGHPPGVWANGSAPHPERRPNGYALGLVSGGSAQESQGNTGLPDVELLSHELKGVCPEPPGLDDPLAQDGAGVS

[13] = biological target: hERG (KCNH2) (Homo sapiens, UniProt Q12809); experiment: Inhibition of human ERG at 10 uM by PDSP screening
Chain of hERG (KCNH2) (Q12809 whole entry): as the sequence (Q12809 whole entry) above

[14] = biological target: T3, Cytochrome P450 1A2 (Homo sapiens, UniProt P05177); experiment: Inhibition of CYP1A2 in human microsomes preincubated for 5 mins before substrate addition measured after 10 mins by LC/MS/MS analysis; format: ADME
T3 sequence (P05177 whole entry): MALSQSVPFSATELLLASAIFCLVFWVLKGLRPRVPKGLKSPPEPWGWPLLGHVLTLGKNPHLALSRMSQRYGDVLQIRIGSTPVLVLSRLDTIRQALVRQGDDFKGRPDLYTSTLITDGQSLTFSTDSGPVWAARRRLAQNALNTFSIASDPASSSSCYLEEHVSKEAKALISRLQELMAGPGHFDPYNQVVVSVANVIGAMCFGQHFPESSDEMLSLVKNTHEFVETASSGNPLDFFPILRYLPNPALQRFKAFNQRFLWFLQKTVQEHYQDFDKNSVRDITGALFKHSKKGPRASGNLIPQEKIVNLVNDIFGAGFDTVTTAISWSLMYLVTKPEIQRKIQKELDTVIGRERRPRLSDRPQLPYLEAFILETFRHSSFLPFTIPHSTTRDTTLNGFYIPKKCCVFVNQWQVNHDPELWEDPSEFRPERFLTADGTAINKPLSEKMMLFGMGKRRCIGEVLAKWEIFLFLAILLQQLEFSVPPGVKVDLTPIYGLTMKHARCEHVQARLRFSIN

[15] = biological target: T4, Adenosine receptor A3 (Mus musculus) (UniProt Q61618); experiment: Agonist activity at mouse A3 adenosine receptor expressed in HEK293 cells assessed as inhibition of forskolin-stimulated cAMP production after 15 mins relative to control; format: functional, cell-based
T4 sequence (whole entry): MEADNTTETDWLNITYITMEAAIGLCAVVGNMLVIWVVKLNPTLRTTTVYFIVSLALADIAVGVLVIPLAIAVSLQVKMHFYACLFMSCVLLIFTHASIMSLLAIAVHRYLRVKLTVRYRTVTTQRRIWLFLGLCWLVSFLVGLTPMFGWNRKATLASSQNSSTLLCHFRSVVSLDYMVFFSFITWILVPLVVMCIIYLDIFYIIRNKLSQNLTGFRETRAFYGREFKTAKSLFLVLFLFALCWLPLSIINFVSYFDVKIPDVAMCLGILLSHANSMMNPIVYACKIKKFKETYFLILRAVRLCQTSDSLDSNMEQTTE
In short: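 2 × 10^5 cells/tube, coincubated with forskolin 10 μM plus ligand for 15 min at 37 °C with shaking. Stopped with HCl. cAMP in supernatant measured by competitive binding.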

[16] = biological target: Cytochrome P450 2C19 (Homo sapiens, UniProt P33261); experiment: Inhibition of CYP2C19 in human microsomes preincubated for 5 mins before substrate addition measured after 10 mins by LC/MS/MS analysis; format: ADME
[17] = biological target: Cytochrome P450 3A4 (Homo sapiens, UniProt P08684); experiment: Inhibition of CYP3A4 in human microsomes preincubated for 5 mins before substrate addition measured after 10 mins by LC/MS/MS analysis; format: ADME
Chain of Cytochrome P450 3A4 (P08684 whole entry): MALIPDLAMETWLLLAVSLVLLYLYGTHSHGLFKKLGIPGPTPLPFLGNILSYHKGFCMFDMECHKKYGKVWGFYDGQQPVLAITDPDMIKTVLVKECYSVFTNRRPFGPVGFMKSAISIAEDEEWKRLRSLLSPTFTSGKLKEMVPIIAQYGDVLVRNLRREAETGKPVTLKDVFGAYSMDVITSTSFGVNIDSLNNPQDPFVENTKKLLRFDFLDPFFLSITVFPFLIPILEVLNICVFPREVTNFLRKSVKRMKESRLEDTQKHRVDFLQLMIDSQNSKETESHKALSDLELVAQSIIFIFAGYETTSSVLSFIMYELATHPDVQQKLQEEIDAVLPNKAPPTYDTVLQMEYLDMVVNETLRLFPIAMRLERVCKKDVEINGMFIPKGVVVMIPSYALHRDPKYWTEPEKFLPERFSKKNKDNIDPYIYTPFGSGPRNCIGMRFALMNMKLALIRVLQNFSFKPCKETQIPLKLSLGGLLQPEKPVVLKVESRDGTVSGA

[18] = biological target: Cytochrome P450 2D6 (Homo sapiens, UniProt P10635); experiment: Inhibition of CYP2D6 in human microsomes preincubated for 5 mins before substrate addition measured after 10 mins by LC/MS/MS analysis; format: ADME
Chain of Cytochrome P450 2D6 (P10635 whole entry): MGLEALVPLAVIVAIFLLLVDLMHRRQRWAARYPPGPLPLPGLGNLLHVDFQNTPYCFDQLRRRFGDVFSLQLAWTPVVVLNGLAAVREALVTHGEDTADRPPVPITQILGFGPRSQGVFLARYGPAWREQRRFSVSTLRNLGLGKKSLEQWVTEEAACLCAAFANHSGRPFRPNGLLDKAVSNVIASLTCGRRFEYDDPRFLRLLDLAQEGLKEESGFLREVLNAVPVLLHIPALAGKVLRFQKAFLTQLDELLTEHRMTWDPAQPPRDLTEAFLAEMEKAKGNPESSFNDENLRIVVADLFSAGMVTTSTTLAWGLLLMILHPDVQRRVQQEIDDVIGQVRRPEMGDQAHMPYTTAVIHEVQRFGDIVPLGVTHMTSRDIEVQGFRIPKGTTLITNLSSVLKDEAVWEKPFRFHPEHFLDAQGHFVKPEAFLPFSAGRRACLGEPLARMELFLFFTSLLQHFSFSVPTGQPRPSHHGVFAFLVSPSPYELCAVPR

[19] = system: Liver microsome; experiment: Intrinsic clearance in human liver microsomes assessed per mg protein at 100 uM by LC-MS/MS analysis; format: ADME
[20] = biological target: Cytochrome P450 2C9 (Homo sapiens, UniProt P11712); experiment: Inhibition of CYP2C9 in human microsomes preincubated for 5 mins before substrate addition measured after 10 mins by LC/MS/MS analysis; format: ADME
Chain of Cytochrome P450 2C9 (P11712 whole entry): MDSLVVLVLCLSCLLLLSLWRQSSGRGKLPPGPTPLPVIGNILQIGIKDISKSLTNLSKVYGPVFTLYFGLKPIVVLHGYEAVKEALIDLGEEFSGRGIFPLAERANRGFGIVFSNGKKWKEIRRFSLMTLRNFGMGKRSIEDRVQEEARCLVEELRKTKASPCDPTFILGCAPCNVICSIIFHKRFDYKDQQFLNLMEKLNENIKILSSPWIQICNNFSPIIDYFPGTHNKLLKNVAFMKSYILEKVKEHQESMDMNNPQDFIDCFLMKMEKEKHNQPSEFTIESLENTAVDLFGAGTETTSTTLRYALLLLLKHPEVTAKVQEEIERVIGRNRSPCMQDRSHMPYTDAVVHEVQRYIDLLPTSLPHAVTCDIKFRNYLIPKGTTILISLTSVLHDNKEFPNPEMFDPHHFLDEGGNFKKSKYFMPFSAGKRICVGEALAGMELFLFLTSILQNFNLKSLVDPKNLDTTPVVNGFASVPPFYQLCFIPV

| permeability [8] | inhibition [9] | inhibition [10] | inhibition [11] | inhibition [12] | IC50 [14] | Imax [15] | IC50 [16] | IC50 [17] | IC50 [18] | CLH [19] | IC50 [20] | SMILES | Time [1] | Activity [2] | IC50 [3] | Emax at 3 µmol/kg [4] | Ratio IC50 [5] | Ratio Ki [6] | Ki [7] | inhibition at 10 µM [13] |
| --- | --- | --- | --- | --- | --- | --- | --- | --- | --- | --- | --- | --- | --- | --- | --- | --- | --- | --- | --- | --- |
| – | – | – | – | – | – | – | – | – | – | – | – | CNC(=O)[C@@]12C[C@@H]1[C@@H](n1cnc3c(NC)nc(C#Cc4ccc(F)c(F)c4)nc31)[C@H](O)[C@@H]2O | 1 h | 28.7% | 27 µM | 99% | > 10000 | > 30 | 0.086 µM | – |
| permeable | 59% | 17% | 30% | 18% | – | – | – | – | – | – | – | CNC(=O)[C@@]12C[C@@H]1[C@@H](n1cnc3c(NC)nc(C#Cc4ccco4)nc31)[C@H](O)[C@@H]2O | 1 h | 27.6% | – | 100% | – | – | – | 21% |
| impermeable | – | 12% | 37% | 25% | > 10 µM | 30% | > 10 µM | > 10 µM | > 10 µM | 2.99 µL/min | > 10 µM | CNC(=O)[C@@]12C[C@@H]1[C@@H](n1cnc3c(NC)nc(C#Cc4cnccn4)nc31)[C@H](O)[C@@H]2O | 1 h | – | – | 100% | – | – | – | – |
